Sampled rows, rich in hits. Any-hit rate of the full collection: about 1.8%.
NPY Y2 blocker: NPY-Y2 receptor antagonists, primary screen, cell-based; NPY-Y2 expressing cells, antagonist mode; inhibition, % at 2.7 µM; actives 0.99% (n = 140,000);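 note: 0% = vehicle with agonist challenge and 100% = reference antagonist with challenge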
Target sequence (P49146 whole entry, looked up): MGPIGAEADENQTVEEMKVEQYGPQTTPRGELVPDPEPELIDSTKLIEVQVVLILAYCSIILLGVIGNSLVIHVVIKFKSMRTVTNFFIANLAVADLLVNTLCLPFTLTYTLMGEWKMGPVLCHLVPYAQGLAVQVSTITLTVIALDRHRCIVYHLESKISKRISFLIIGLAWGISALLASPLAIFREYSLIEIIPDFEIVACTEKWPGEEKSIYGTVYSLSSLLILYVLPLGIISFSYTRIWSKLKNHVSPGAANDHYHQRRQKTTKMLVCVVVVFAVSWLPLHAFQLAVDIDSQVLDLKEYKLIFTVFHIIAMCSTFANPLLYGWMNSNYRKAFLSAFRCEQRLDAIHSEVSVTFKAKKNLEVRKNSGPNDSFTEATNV
NPY2 pot ag: NPY-Y2 potentiators or agonists, primary screen, cell-based; Neuropeptide Y receptor type 2 (Homo sapiens), P49146; cells expressing NPY-Y2, potentiator/agonist read-out; activation, % at 3.6 µM; actives 0.45% (n = 220,000); AID 1359, 2008; in the data active = activation above about 27%;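 note: cells stimulated with NPY near EC25 plus isoproterenol at EC100; 0% = vehicle plus submaximal agonist and 100% = vehicle plus saturating agonist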
NPY-Y1 PAM-ag: NPY-Y1 receptor potentiators or agonists, primary screen, cell-based. NPY-Y1 expressing cells, potentiator/agonist activation. activation, % at 3.6 µM. actives 0.37% (n = 220,000); in the data active = activation above about 33%, passing the limit was not always enough;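 note: cells stimulated with NPY at EC10 then isoproterenol at EC100; 0% = low agonist plus stimulus and 100% = saturating agonist plus stimulus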
NPY Y1 blocker: NPY-Y1 receptor antagonists, primary screen, cell-based | HEK293-CNG Y1 cells, membrane potential fluorescence; NPY at EC95, then isoproterenol | inhibition, % at 3.6 µM | actives 1% (n = 200,000) | AID 1040, 2008;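 active = inhibition above the campaign mean inhibition of all tested compounds plus 3 SD, cut at about 20% in these data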;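 note: 0% = DMSO wells given NPY plus isoproterenol and 100% = isoproterenol alone without NPY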
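Assay system: HEK293 Y1/CNG channel cell line; Doses: single compound dose of 3.6 µM, 0.4% DMSO; Timing: dye 3 h, compound 60 min room temperature, stimulation 45 min; Technique: Membrane-potential fluorescent dye readout; Measure: % inhibition of NPY effect.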
NPY1 antag conf: NPY-Y1 receptor antagonists, retest of hits, confirmation, HEK293-CNG cells, membrane potential fluorescence, triplicate. actives 21% (n = 1,200). cAMP; NPY challenge against isoproterenol-raised cAMP. shares compounds with NPY Y1 blocker. inhibition, % at 3.6 µM. AID 1254, 2008; in the data active = inhibition above about 20%;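 note: 0% = vehicle with agonist plus stimulus and 100% = stimulus alone without agonist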
NPY-Y2 antag ct: NPY-Y2 receptor antagonists, selectivity check, confirmation, counter-screen for NPY-Y1 antagonist project, HEK293-CNG cells, membrane potential fluorescence, triplicate | antagonism; cells given NPY, then isoproterenol | shares compounds with NPY Y1 blocker | inhibition, % at 3.6 µM | actives 28% (n = 1,200);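 note: 0% = DMSO with agonist challenge and 100% = reference antagonist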
An asterisk follows results filed as active; · = no result shown. Cut-off read from the data, not from the text of the source, unless noted: active = inhibition above about 17%; inactive = the rest.

SMILES	NPY Y2 blocker	NPY2 pot ag	NPY-Y1 PAM-ag	NPY Y1 blocker	NPY1 antag conf	NPY-Y2 antag ct
CCCn1c(SCc2ccc(Cl)cc2)nc2c1c(=O)[nH]c(=O)n2C	12.4	-8.4	-33.4	23.9*	22.5*	39.9*
O=S(=O)(NCC1CCCO1)c1ccc(Cl)nc1 (configuration not stated)	·	-2.3	10.3	·	·	·
Cc1nn(C(C)(C)C)c(OC(=O)c2ccco2)c1Sc1ccccc1	6.3	11.6	-0.2	3.1	·	·
Cc1ccc(NC(=O)CSc2nc3ccccc3c(=O)n2CCCN2CCCCC2)cc1Cl	·	-59.7	-70.0	22.8*	45.0*	55.1*
Cc1ccc(Cl)cc1N1CCN(CC(O)COCc2ccco2)CC1 (configuration not stated)	10.2	-17.2	-47.3	21.1*	12.6	7.2
CC(Sc1nc2ccccc2o1)C(=O)O (configuration not stated)	6.3	-7.7	-10.8	11.1	·	·
CCn1c(CSc2nc(C)cc(C)n2)nnc1SCC(=O)N1CCCc2ccccc21	2.9	-1.5	-0.9	6.2	·	·
Cc1ccc(OCC(=O)Nc2sc3c(c2C#N)CC(C)(C)NC3(C)C)cc1	·	-24.4	-37.8	22.3*	13.5	6.4
CC(C)[C@H](NC(=O)OC(C)(C)C)c1nnc(SCC(=O)Nc2ccc(Br)cc2)o1	8.7	22.0	21.9	1.9	·	·
COc1ccc(C(=O)Nc2cccc(C)c2)cc1S(=O)(=O)N1CCOCC1	6.3	6.0	-0.4	1.9	·	·
CCOC(=O)C1=C(C)N(C)C(C)=C(C(=O)OCC)C1c1ccc(Cl)cc1	9.1	-1.1	-28.9	12.6	·	·
COc1ccc(-c2cc(C(=O)Nc3ccccc3N3CCOCC3)c3ccccc3n2)cc1OC	·	-40.3	-40.9	29.6*	16.6	13.9
CC1(C)CC(N2CCCC2)=CC(=[N+]2CCCCCC2)C1	·	3.3	-24.6	26.4*	22.8*	11.5
COC(=O)c1[nH]c2c(c1C)C(=O)CCC2	-0.5	3.8	-5.0	30.8*	-3.7	2.2
CC(C)CN(Cc1cc(=O)oc2cc(-c3ccccc3)c(O)cc12)CC(C)C	·	-26.6	-1.4	·	·	·
CCCOc1ccc(Cc2c(Cl)nc(SC)nc2OC)cc1	6.3	9.1	12.0	3.1	·	·
COc1ccccc1-n1cc(C(=O)N2CCCC(CO)(Cc3ccccc3C)C2)cn1 (configuration not stated)	·	-9.8	-2.8	-0.3	·	·
C/C(=N\Nc1ccc(F)cc1)c1ccncc1	-0.9	11.0	12.7	-7.8	·	·
CC(C)(C)c1ccc(CSc2nnc(-c3ccccn3)n2Cc2ccco2)cc1	16.1	-15.8	-16.4	21.1*	6.7	12.9
O=C(CSc1nc(-c2ccc(F)cc2)cc(C(F)(F)F)n1)NCCN1CCOCC1	0.1	-6.3	-13.8	-1.5	·	·
Cc1nc(SCC(=O)NCc2ccc3c(c2)OCO3)c(C#N)c2c1CCCC2	13.1	1.5	-26.0	20.7*	4.0	9.6
O=C1/C(=C\c2ccc(Br)o2)Cc2ccccc21	13.0	13.8	-21.6	25.0*	15.5	7.5
COc1ccc(CCn2c(SCCN3CCCCC3)nc3ccccc3c2=O)cc1OC	·	-27.1	-26.8	37.8*	15.9	17.8*
CC(C)N1C(=S)N(Cc2ccco2)C(=O)C1CC(=O)Nc1ccccc1 (configuration not stated)	·	4.1	7.0	74.2*	-0.7	-1.3
Cc1ccc(-c2csc3nc4c5ccccc5c(NCCCN(C)C)nn4c(=O)c23)cc1	·	-40.5	-89.3	24.2*	24.0*	26.2*
SMILES	NPY Y2 blocker	NPY2 pot ag	NPY-Y1 PAM-ag	NPY Y1 blocker	NPY1 antag conf	NPY-Y2 antag ct
COc1ccc(C(=O)NCCN2C(=O)S/C(=C\c3cccnc3)C2=O)cc1[N+](=O)[O-]	·	0.1	21.4	·	·	·
COc1ccc(CN/C(C)=C(/C#N)C(N)=O)cc1OC	0.0	6.7	0.4	-1.1	·	·
CCOc1ccccc1CN1CCN(Cc2cccc3nonc23)CC1CCO (configuration not stated)	·	1.2	18.8	29.0*	3.2	5.7
Cc1ccsc1-c1nc(CSCC(=O)NCc2ccc3c(c2)OCO3)c(C)o1	3.8	-16.1	-4.9	20.6*	10.8	8.0
COc1ccccc1Oc1ccc2c(c1)C(=O)N(c1cccc(O)c1)C2=O	5.4	-0.4	4.1	13.1	·	·
CCn1nc(CC(=O)Nc2nnc(CC(=O)N3CCCC3)s2)c2ccccc2c1=O	4.3	-20.2	-17.6	20.4*	-0.7	4.2
Cc1cc(C)c(Cn2cnc3ccccc32)c(C)c1	·	-11.6	5.8	4.0	·	·
Cc1ccc(CN(C(=O)Cn2nnc3ccccc32)C(C(=O)NCc2ccco2)c2ccc(C)o2)cc1 (configuration not stated)	2.1	-6.0	-3.1	1.1	·	·
CC(C)COCC(CN(Cc1ccccc1)c1ccccc1)N1CCCC1 (configuration not stated)	·	-22.2	-11.1	30.8*	18.3	17.0
CCCCCCn1ccc(=N)cc1	0.7	-1.8	-0.9	2.2	·	·
CCCn1nnc(NC(=O)C(c2ccccc2)c2ccccc2)n1	4.4	2.4	11.8	12.2	·	·
Cc1cc(C)n(-c2nnc3c4ccccc4n(C)c3n2)n1	·	16.6	-1.6	·	·	·
COc1cc(NC2c3ccccc3C(=O)N2Cc2ccc3c(c2)OCO3)cc(OC)c1OC (configuration not stated)	15.3	-20.6	-7.1	22.7*	15.8	7.3
C=CCOc1ccc(Br)cc1/C=N/O	11.4	-9.2	-44.9	24.4*	12.1	7.1
Cc1ccc(C)n1-c1ccccc1N1CCCCC1	·	12.4	8.7	56.2*	3.0	3.1
COc1ccc(-c2noc(CCCOc3ccccc3)n2)cc1OC	12.8	-27.4	-38.9	25.1*	12.7	13.0
CCc1n[nH]c(=S)n1/N=C/c1ccc2c(c1)OCO2	4.0	-14.7	-5.5	4.8	·	·
Cc1ccc(SCC(=O)N=C2NC(=O)CS2)cc1	·	-23.7	-21.1	23.1*	13.7	11.1
Cn1c(C(O)C(O)c2ccccc2)nc2ccccc21 (configuration not stated)	·	5.9	9.2	-4.9	·	·
O=C1c2cccc([N+](=O)[O-])c2C(=O)N1c1ccccc1	-0.3	-3.0	15.8	1.1	·	·
COc1ccc(C(=O)Nc2ccc(-c3ccc(C)o3)cc2)cc1S(=O)(=O)N1CCOCC1	-0.2	15.2	22.9	20.2*	15.8	14.0
O=C(NNc1cccc(Cl)n1)c1ccccc1CC[N+](=O)[O-]	·	7.5	19.8	23.4*	1.8	-1.0
